pIC50, pKd: −log10 of the molar value. Active and inactive are the calls of the source. The calls are words filed in the database; no cut-off is given here.
Columns and labels:
[1] = target: T1, [Pyruvate dehydrogenase (acetyl-transferring)] kinase isozyme 1, mitochondrial (Homo sapiens, UniProt Q15118); test: Inhibition of PDK1 in human MCF7 cells assessed as increase in ratio of oxygen consumption rate to extracellular acidification rate at 20 uM after 12 hrs; type: cell-based
Procedure, shortened: (§1)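 MCF-7 cells at 2.7×10⁴ cells/well in XF24 plates, attached, then grown 24 h at 37 °C in 5% CO2. Treated 12 h at 5, 10 or 20 µM, rinsed into glycolysis stress-test medium and held 1 h at 37 °C without CO2. OCR, ECAR and PPR then measured on a Seahorse XFe24 analyser. Significance P < 0.05 versus untreated control.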

[2] = target: T1, [Pyruvate dehydrogenase (acetyl-transferring)] kinase isozyme 1, mitochondrial; test: Inhibition of PDK1 in human MCF7 cells assessed as increase in oxygen consumption rate at 5 to 20 uM after 12 hrs; type: cell-based; procedure, shortened: as §1
[3] = target: T1, [Pyruvate dehydrogenase (acetyl-transferring)] kinase isozyme 1, mitochondrial; test: Inhibition of PDK1 in human MCF7 cells assessed as increase in oxygen consumption rate at 40 uM after 12 hrs; type: cell-based
[4] = target: T1, [Pyruvate dehydrogenase (acetyl-transferring)] kinase isozyme 1, mitochondrial; test: Inhibition of PDK1 in human MCF7 cells assessed as decrease in extracellular acidification rate after 12 hrs; type: cell-based; procedure, shortened: as §1
[5] = target: T1, [Pyruvate dehydrogenase (acetyl-transferring)] kinase isozyme 1, mitochondrial; test: Inhibition of PDK1 in human MCF7 cells assessed as decrease in proton production rate after 12 hrs; type: cell-based; procedure, shortened: as §1
[6] = target: T1, [Pyruvate dehydrogenase (acetyl-transferring)] kinase isozyme 1, mitochondrial; test: Inhibition of PDK1 in human MCF7 cells assessed as decrease in lactate production at 5 to 20 uM after 12 hrs; type: cell-based
MCF7 [7] = test: Reversal of hyperpolarized mitochondrial membrane potential in human MCF7 cells assessed as cells with vital and intact mitochondrial membranes at 20 uM after 12 hrs by JC1 staining-based flow cytometric analysis; type: functional
Procedure, shortened: (§2)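 MCF-7 cells treated 12 h (5, 10 or 20 µM), then stained with JC-1. Depolarization read as the ratio of green J-monomer to red J-aggregate fluorescence.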

MCF7 [8] = test: Reversal of hyperpolarized mitochondrial membrane potential in human MCF7 cells assessed as J-monomer/J-aggregate ratio at 20 uM after 12 hrs by JC1 staining-based flow cytometric analysis; type: functional; procedure, shortened: as §2
MCF7 [9] = test: Reversal of hyperpolarized mitochondrial membrane potential in human MCF7 cells after 12 hrs by JC1 staining-based flow cytometric analysis; type: functional, cell-based
MCF7 [10] = test: Induction of mitochondrial membrane potential depolarization in human MCF7 cells at 40 uM after 12 hrs by TMRM staining-based assay; type: functional, cell-based
MCF7 [11] = test: Reversal of hyperpolarized mitochondrial membrane potential in human MCF7 cells assessed as cells with vital and intact mitochondrial membranes at 5 uM after 12 hrs by JC1 staining-based flow cytometric analysis; type: functional; procedure, shortened: as §2
MCF7 [12] = test: Reversal of hyperpolarized mitochondrial membrane potential in human MCF7 cells assessed as cells with vital and intact mitochondrial membranes at 10 uM after 12 hrs by JC1 staining-based flow cytometric analysis; type: functional; procedure, shortened: as §2
A549 [13] = test: Cytotoxicity against human A549 cells assessed as growth inhibition after 72 hrs by MTT assay; type: functional, cell-based; conditions: A549, 72 h
MCF7 [14] = test: Cytotoxicity against human MCF7 cells assessed as growth inhibition after 72 hrs by MTT assay; type: functional, cell-based; conditions: MCF7, 72 h
[15] = Cytotoxicity against human MCF10A cells assessed as growth inhibition at 10 uM after 72 hrs by MTT assay relative to control; type: cell-based, MCF-10A; conditions: read-out: GI
[16] = Cytotoxicity against human MCF10A cells assessed as growth inhibition at 20 uM after 72 hrs by MTT assay relative to control; type: cell-based, MCF-10A; conditions: read-out: GI
A549 [17] = test: Cytotoxicity against human A549 cells assessed as growth inhibition at 40 uM after 72 hrs by MTT assay relative to control; type: functional, cell-based
MCF7 [18] = test: Cytotoxicity against human MCF7 cells assessed as growth inhibition at 40 uM after 72 hrs by MTT assay relative to control; type: functional, cell-based
MCF7 [19] = test: Induction of apoptosis in human MCF7 assessed as early apoptotic cells at 20 uM after 10 hrs by FITC-annexin V/propidium iodide staining-based flow cytometric analysis (reference value: 2.38%); type: functional
MCF7 [20] = test: Induction of apoptosis in human MCF7 assessed as late apoptotic cells at 20 uM after 10 hrs by FITC-annexin V/propidium iodide staining-based flow cytometric analysis (reference value: 1.95%); type: functional
MCF7 [21] = test: Induction of apoptosis in human MCF7 assessed as necrotic cells at 20 uM after 10 hrs by FITC-annexin V/propidium iodide staining-based flow cytometric analysis (reference value: 1.86%); type: functional
MCF7 [22] = test: Induction of apoptosis in human MCF7 assessed as viable cells at 20 uM after 10 hrs by FITC-annexin V/propidium iodide staining-based flow cytometric analysis (reference value: 93.8%); type: functional; conditions: MCF7, 10 h, read-out: Activity
MCF7 [23] = test: Induction of apoptosis in human MCF7 assessed as early apoptotic cells at 20 uM after 5 hrs by FITC-annexin V/propidium iodide staining-based flow cytometric analysis (reference value: 2.38%); type: functional
MCF7 [24] = test: Induction of apoptosis in human MCF7 assessed as late apoptotic cells at 20 uM after 5 hrs by FITC-annexin V/propidium iodide staining-based flow cytometric analysis (reference value: 1.95%); type: functional
MCF7 [25] = test: Induction of apoptosis in human MCF7 assessed as necrotic cells at 20 uM after 5 hrs by FITC-annexin V/propidium iodide staining-based flow cytometric analysis (reference value: 1.86%); type: functional
MCF7 [26] = test: Induction of apoptosis in human MCF7 assessed as viable cells at 20 uM after 5 hrs by FITC-annexin V/propidium iodide staining-based flow cytometric analysis (reference value: 93.8%); type: functional; conditions: MCF7, 5 h, read-out: Activity
MCF7 [27] = test: Induction of apoptosis in human MCF7 assessed as early apoptotic cells at 20 uM after 15 hrs by FITC-annexin V/propidium iodide staining-based flow cytometric analysis (reference value: 2.38%); type: functional
MCF7 [28] = test: Induction of apoptosis in human MCF7 assessed as late apoptotic cells at 20 uM after 15 hrs by FITC-annexin V/propidium iodide staining-based flow cytometric analysis (reference value: 1.95%); type: functional
MCF7 [29] = test: Induction of apoptosis in human MCF7 assessed as necrotic cells at 20 uM after 15 hrs by FITC-annexin V/propidium iodide staining-based flow cytometric analysis (reference value: 1.86%); type: functional
MCF7 [30] = test: Induction of apoptosis in human MCF7 assessed as viable cells at 20 uM after 15 hrs by FITC-annexin V/propidium iodide staining-based flow cytometric analysis (reference value: 93.8%); type: functional; conditions: MCF7, 15 h, read-out: Activity
MCF7 [31] = test: Induction of apoptosis in human MCF7 assessed as viable cells at 20 uM by FITC-annexin V/propidium iodide staining-based flow cytometric analysis; type: functional, cell-based; conditions: TDE = time-dependent effect
[32] = target: T1, [Pyruvate dehydrogenase (acetyl-transferring)] kinase isozyme 1, mitochondrial; test: Binding affinity to recombinant N-terminal 6xHis-SUMO-tagged human PDK1 (29 to 436 residues) expressed in Escherichia coli BL-21 by isothermal titration calorimetric method
Procedure, shortened: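 Ligand titrated into PDK1 (10 or 20 µM) by ITC at 25 °C, 2.5 µL injections into a 300 µL cell. Protein is His-SUMO-tagged, co-expressed with GroEL/GroES in E. coli BL-21, purified by Ni-IMAC and gel filtration.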

A549 [33] = test: Cytotoxicity against human A549 cells assessed as growth inhibition at 20 uM after 72 hrs by IncuCyte Zoom live cells imaging method; type: functional, cell-based
MCF7 [34] = test: Cytotoxicity against human MCF7 cells assessed as growth inhibition at 20 uM after 72 hrs by IncuCyte Zoom live cells imaging method; type: functional, cell-based
[35] = target: T1, [Pyruvate dehydrogenase (acetyl-transferring)] kinase isozyme 1, mitochondrial; test: Inhibition of recombinant N-terminal 6xHis-SUMO-tagged human PDK1 (29 to 436 residues) expressed in Escherichia coli BL-21 assessed as phosphorylation of RYHGHSMSDP at 50 uM after 30 mins by Kinase-Glo luminescent assay
Sus scrofa [36] = species on record: Sus scrofa; test: Activation of pig heart PDC assessed as production of NADH at 50 uM in presence of ATP
Procedure, shortened: (§3)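 Pig heart PDC (80 µg/ml, carrying intrinsic PDK activity) preincubated 40 min at 37 °C in Mops pH 7.20 buffer with NaF, acetyl-CoA, NADH and DTT. Kinase step 3 min at 37 °C with 55 µM ADP and 100 µM ATP, or no ATP. Stopped with ADP/pyruvate. Residual PDC activity then read as NADH formation at 340 nm, 37 °C, in Tris pH 7.8 with TPP, NAD+, pyruvate and CoA.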

Sus scrofa [37] = species on record: Sus scrofa; test: Activation of pig heart PDC assessed as production of NADH at 50 uM in absence of ATP; procedure, shortened: as §3
[38] = target: T1, [Pyruvate dehydrogenase (acetyl-transferring)] kinase isozyme 1, mitochondrial; test: Inhibition of recombinant N-terminal 6xHis-SUMO-tagged human PDK1 (29 to 436 residues) expressed in Escherichia coli BL-21 assessed as activation of PDC at 50 uM
[39] = target: T1, [Pyruvate dehydrogenase (acetyl-transferring)] kinase isozyme 1, mitochondrial; test: Inhibition of recombinant N-terminal 6xHis-SUMO-tagged human PDK1 (29 to 436 residues) expressed in Escherichia coli BL-21 assessed as suppression of PDC phosphorylation at S293 at 50 uM after 30 mins by Western blot method

T1 sequence (Q15118 whole entry): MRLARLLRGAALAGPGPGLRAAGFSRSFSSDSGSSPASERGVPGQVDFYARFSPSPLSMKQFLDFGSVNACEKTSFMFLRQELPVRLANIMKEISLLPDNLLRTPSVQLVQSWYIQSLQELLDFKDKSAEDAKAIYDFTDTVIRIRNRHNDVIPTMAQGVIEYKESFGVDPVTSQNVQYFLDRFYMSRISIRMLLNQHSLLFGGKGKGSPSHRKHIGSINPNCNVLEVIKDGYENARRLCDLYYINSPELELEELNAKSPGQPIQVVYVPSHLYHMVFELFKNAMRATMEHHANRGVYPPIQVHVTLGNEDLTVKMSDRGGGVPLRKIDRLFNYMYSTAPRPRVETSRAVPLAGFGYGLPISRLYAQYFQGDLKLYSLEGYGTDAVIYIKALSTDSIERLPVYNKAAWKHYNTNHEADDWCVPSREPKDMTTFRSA

- inhibition [1]: Active
- inhibition [2]: Dose-dependent effect
- inhibition [3]: inactive
- inhibition [4]: Dose-dependent effect
- inhibition [5]: Dose-dependent effect
- inhibition [6]: Active
- pKd [32]: 4.39
- inhibition [35]: Active
- Activity (Sus scrofa [36]): inactive
- Activity (Sus scrofa [37]): Active
- inhibition [38]: Active
- inhibition [39]: Active
Structure (SMILES): O=C(Nc1ccc(Cl)c(C(F)(F)F)c1)C(Cl)Cl
- Activity (MCF7 [7]): 46.8%
- Ratio (MCF7 [8]): 1.69
- Activity (MCF7 [9]): Dose-dependent effect
- Activity (MCF7 [10]): Active
- Activity (MCF7 [11]): 79.7%
- Activity (MCF7 [12]): 65%
- pIC50 (A549 [13]): 5.13
- pIC50 (MCF7 [14]): 5.51
- inhibition at 72 h, 10 µM [15]: 3.51%
- inhibition at 72 h, 20 µM [16]: 10.3%
- growth inhibition (GI) (A549 [17]): Active
- growth inhibition (GI) (MCF7 [18]): Active
- Activity (MCF7 [19]): 2.88%
- Activity (MCF7 [20]): 11.8%
- Activity (MCF7 [21]): 3.47%
- viability at 20 µM (MCF7 [22]): 81.9%
- Activity (MCF7 [23]): 1.98%
- Activity (MCF7 [24]): 10.2%
- Activity (MCF7 [25]): 5.41%
- viability at 20 µM (MCF7 [26]): 82.4%
- Activity (MCF7 [27]): 2.65%
- Activity (MCF7 [28]): 14.2%
- Activity (MCF7 [29]): 4.96%
- viability at 20 µM (MCF7 [30]): 78.2%
- Activity (MCF7 [31]): tde
- growth inhibition (GI) (A549 [33]): Active
- growth inhibition (GI) (MCF7 [34]): Active

— ChEMBL document CHEMBL3813671, “Unexpected Discovery of Dichloroacetate Derived Adenosine Triphosphate Competitors Targeting Pyruvate Dehydrogenase Kinase To Inhibit Cancer Proliferation” (J Med Chem, 2016)
